Assay results published in PMC10125367 (ACS Bio & Med Chem Au, 2022).
One block for each compound: values may come before it.

Columns and labels:
GDP-KRAS(G12D) = GDP-KRAS(G12D) (Homo sapiens, UniProt P01116, G12D); experiment: Isothermal titration calorimetry; format: binding
[1] = test system: BHK cells expressing GFP-tagged KRAS(G12D); experiment: Cell signaling assay; format: cell-based, baby hamster
Summary of the method: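 Whole-cell lysates were immunoblotted for phospho-c-Raf, phospho-ERK and phospho-AKT, with vinculin as loading control. Levels were quantified relative to DMSO, averaged from three independent experiments and compared by unpaired Student's t test.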

Microsomal stability [2] = format: in vitro ADME; settings: mouse, microsomes
KRAS(G12D) [3] = target: T1, KRAS(G12D) (Homo sapiens, UniProt P01116, G12D); experiment: Microscale thermophoresis; format: binding; settings: Kd from MST, GDP-bound KRAS(G12D)
KRAS = KRAS (Homo sapiens, UniProt P01116); experiment: Intrinsic nucleotide release; format: biochemical; settings: 50 µM ligand, 100 µM GTP
Microsomal stability [4] = format: in vitro ADME; settings: human, microsomes
KRAS(WT) [5] = target: T2, KRAS(WT) (Homo sapiens, UniProt P01116); experiment: Microscale thermophoresis; format: binding; settings: Kd from MST, GDP-bound KRAS(WT)
[6] = target: KRAS(G12D)-RafRBD interaction (Homo sapiens, UniProt P01116, G12D); experiment: RBD pull-down assay in BHK cell lysates; format: cell-based, baby hamster; settings: lysates treated with 10 μM or more, 1 h
Summary of the method: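 GTP-bound GFP-KRAS(G12D) and endogenous RAS were pulled down with GST-c-Raf RBD and detected by western blot, with total GFP-KRAS(G12D) and total RAS as loading controls. Signals were normalised to DMSO and averaged over three independent experiments, with unpaired Student's t test.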

GDP-KRAS(G13D) = GDP-KRAS(G13D) (Homo sapiens, UniProt P01116, G13D); experiment: Isothermal titration calorimetry; format: binding
KRAS(WT) [7] = target: T2, KRAS(WT); experiment: Intrinsic fluorescence; format: binding; settings: 0 to 50 µM ligand, 2 µM KRAS; qualitative
KRAS(WT) [8] = target: T2, KRAS(WT); experiment: Intrinsic GDP/GTP nucleotide exchange; format: biochemical
Summary of the method: (§1)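 Recombinant KRAS(WT), BODIPY-GTP (BGTP) and, for SOS-mediated exchange, SOS are each at 0.5 μM. Buffer is 25 mM Tris Cl pH 7.5, 50 mM NaCl, 10 mM MgCl2, with test compound at 0–50 μM. Fluorescence rise on BGTP binding is normalised to the 60 s and KRAS-alone maximum values. Rates come from linear (intrinsic) or single-exponential (SOS) fits, and EC50 from fitting rate versus concentration.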

NRAS = NRAS (Homo sapiens, UniProt P01111); experiment: Thermal shift assay; format: binding; settings: 50 μM compound
NRAS, sequence (P01111 whole entry): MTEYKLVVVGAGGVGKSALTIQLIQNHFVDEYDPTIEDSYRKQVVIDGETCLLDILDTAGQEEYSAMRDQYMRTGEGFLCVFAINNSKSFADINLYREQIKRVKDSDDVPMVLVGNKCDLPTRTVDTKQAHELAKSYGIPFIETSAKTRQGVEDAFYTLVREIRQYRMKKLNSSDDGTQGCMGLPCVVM

[9] = test system: cancer cells expressing various mutants of KRAS; experiment: Cell proliferation, summary; format: cell-based
KRAS(WT) with SOS = KRAS(WT) with SOS (Homo sapiens, UniProt P01116); experiment: SOS-mediated GDP/GTP nucleotide exchange; format: biochemical
Summary of the method: as §1

KRAS(Q61H) = KRAS(Q61H) (Homo sapiens, UniProt P01116, Q61H); experiment: Microscale thermophoresis; format: binding
MDR1 (P-gp) = experiment: Permeability and efflux in MDR1-MDCK cell monolayer system; format: in vitro ADME; settings: dog
MDR1 = experiment: as above; format: in vitro ADME; settings: dog, MDCK-MDR1
MDR1-MDCK cell monolayer = experiment: as above; format: in vitro ADME; settings: corrected for cell volume on donor side
[10] = test system: MIAPaCa-2 xenograft tumor; experiment: MIAPaCa-2 subcutaneous xenograft tumor model; format: in vivo, mouse; settings: 5 mg/kg IP
Summary of the method: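 Nude mice received MIAPaCa-2 cells subcutaneously in the hind flank and were split after 3 days into groups of equal mean tumour volume (8 vehicle, 7 treated). Dosing was 5 mg/kg test compound in corn oil, or DMSO in corn oil, intraperitoneally 5 days/week. Caliper volumes, (length × width²)/2, were taken twice weekly and body weights weekly. Tumour lysates were blotted for p-ERK, total ERK and GAPDH.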

Microsomal stability [11] = format: in vitro ADME; settings: rat, microsomes
KRAS(G12D) [12] = target: T1, KRAS(G12D); experiment: Intrinsic fluorescence; format: binding; settings: 0 to 50 µM ligand, 2 µM KRAS; qualitative
GDP-KRAS(WT) = GDP-KRAS(WT) (Homo sapiens, UniProt P01116); experiment: Isothermal titration calorimetry; format: binding; settings: Kd from ITC, GDP-bound KRAS(WT), 25 °C
KRAS with SOS = KRAS with SOS (Homo sapiens, UniProt P01116); experiment: SOS-mediated nucleotide release; format: biochemical; settings: 50 µM ligand, 100 µM GTP, 0.5 µM SOS
GDP-KRAS(Q61H) = GDP-KRAS(Q61H) (Homo sapiens, UniProt P01116, Q61H); experiment: Isothermal titration calorimetry; format: binding
GDP-KRAS(G12C) = GDP-KRAS(G12C) (Homo sapiens, UniProt P01116, G12C); experiment: Isothermal titration calorimetry; format: binding
HRAS = HRAS (Homo sapiens, UniProt P01112); experiment: Thermal shift assay; format: binding; settings: 50 μM compound
HRAS, sequence (P01112 whole entry): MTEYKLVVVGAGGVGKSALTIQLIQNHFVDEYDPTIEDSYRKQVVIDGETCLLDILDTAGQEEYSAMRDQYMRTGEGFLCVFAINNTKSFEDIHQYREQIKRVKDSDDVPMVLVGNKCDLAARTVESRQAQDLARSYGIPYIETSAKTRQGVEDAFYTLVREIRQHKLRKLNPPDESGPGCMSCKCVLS

KRAS(G12C) = KRAS(G12C) (Homo sapiens, UniProt P01116, G12C); experiment: Microscale thermophoresis; format: binding
SOS = settings: read-out: IC50 in vitro; inhibits SOS; ref 20 Kessler, et al.; cited from earlier work
Raf = settings: read-out: IC50 in vitro; inhibits Raf; ref 20 Kessler, et al.; cited from earlier work
[13] = MDCK-MDR1, Papparent efflux ratio (ER)

Structure (SMILES): O=C(O)c1cc(NC(=O)C2CC2c2ccccc2)ccc1O (centres unmarked) [ACA-14, 2-hydroxy-5-{[(2-phenylcyclopropyl)carbonyl]amino} benzoic acid]
Kd (GDP-KRAS(G12D)): 45900 nM | Concentration required to inhibit MAPK signaling [1]: > 20 µM | Level of phosphorylated ERK (p-ERK) ([1]; 3 h, serum-starved): significantly reduced | Level of phosphorylated c-Raf (p-cRaf) ([1]; 3 h, serum-starved): significantly reduced | p-AKT level ([1]; 3 h, serum-starved, concentration range tested): little effect | Intrinsic clearance (Microsomal stability [2]): < 0.3 mL/min/g | half-life (Microsomal stability [2]): > 3 h | Kd (KRAS(G12D) [3]): > 50000 nM | Effect on rate of intrinsic GDP release (KRAS): lack of effect | Intrinsic clearance (Microsomal stability [4]): < 0.3 mL/min/g | half-life (Microsomal stability [4]): > 3 h | Kd (KRAS(WT) [5]): 4500 ± 1500 nM | Level of GFP-tagged GTP-KRAS(G12D) pulled down by c-Raf RBD [6]: significantly reduced | Level of endogenous RAS pulled down by c-Raf RBD [6]: significantly reduced | Kd (GDP-KRAS(G13D)): 34100 nM | Change in intrinsic fluorescence of the compound on mixing with protein (KRAS(WT) [7]): concentration-dependent changes | EC50 (KRAS(WT) [8]): 3800 ± 600 nM | Change in melting temperature (Tm) (NRAS): no measurable change | Concentration required to inhibit proliferation [9]: > 20 µM | EC50 (KRAS(WT) with SOS): 2100 ± 400 nM | Kd (KRAS(Q61H)): 20 ± 10 nM | efflux ratio (MDR1 (P-gp); [13]): 0.65 | efflux ratio (MDR1 (P-gp); MDCK-MDR1, Pexact efflux ratio): 0.72 | Papp A→B (MDR1): 5.42 ×10⁻⁶ cm/s | Papp B→A (MDR1): 3.51 ×10⁻⁶ cm/s | Pexact, A > B (MDR1-MDCK cell monolayer): 5.355 ×10⁻⁶ cm/s | Pexact, B > A (MDR1-MDCK cell monolayer): 3.833 ×10⁻⁶ cm/s | Weight gain of treated mice ([10]; nude mice, 5 days per week): did not affect weight gain | Tumor growth ([10]; nude mice, 5 days per week, maintained until day 20): small but statistically significant reduction | ERK activation within tumors (p-ERK western blot) ([10]; tumor lysates): small but significant reduction | Intrinsic clearance (Microsomal stability [11]): < 0.3 mL/min/g | half-life (Microsomal stability [11]): > 3 h | Change in intrinsic fluorescence of the compound on mixing with protein (KRAS(G12D) [12]): concentration-dependent changes | Kd (GDP-KRAS(WT)): 1100 nM | Effect on rate of SOS-mediated GDP release (KRAS with SOS): lack of effect | Kd (GDP-KRAS(Q61H)): 1040 nM | Kd (GDP-KRAS(G12C)): 11800 nM | Change in melting temperature (Tm) (HRAS): no measurable change | Kd (KRAS(G12C)): 340 ± 70 nM

Structure (SMILES): Cn1cnc(Cn2ccc3ccc(CNCc4[nH]c5ccccc5c4[C@H]4NC(=O)c5ccc(O)cc54)cc32)c1 [BI-2852]
IC50 (SOS): 500 to 700 nM | IC50 (Raf): 500 to 700 nM

efflux ratio (MDR1 (P-gp); [13]): 10.3 | efflux ratio (MDR1 (P-gp); MDCK-MDR1, Pexact efflux ratio): 16.9 | Papp A→B (MDR1): 1.65 ×10⁻⁶ cm/s | Papp B→A (MDR1): 17.1 ×10⁻⁶ cm/s | Pexact, A > B (MDR1-MDCK cell monolayer): 1.436 ×10⁻⁶ cm/s | Pexact, B > A (MDR1-MDCK cell monolayer): 24.325 ×10⁻⁶ cm/s
Structure (SMILES): CC(C)CN(C[C@@H](O)[C@H](Cc1ccccc1)NC(=O)O[C@H]1CCOC1)S(=O)(=O)c1ccc(N)cc1 [amprenavir]

efflux ratio (MDR1 (P-gp); [13]): 0.48 | efflux ratio (MDR1 (P-gp); MDCK-MDR1, Pexact efflux ratio): 0.52 | Papp A→B (MDR1): 31.2 ×10⁻⁶ cm/s | Papp B→A (MDR1): 15 ×10⁻⁶ cm/s | Pexact, A > B (MDR1-MDCK cell monolayer): 39.979 ×10⁻⁶ cm/s | Pexact, B > A (MDR1-MDCK cell monolayer): 20.715 ×10⁻⁶ cm/s
Structure (SMILES): CC(C)NCC(O)COc1cccc2ccccc12 (centres unmarked) [propranolol]
